An excerpt weighted towards active compounds, which were near 1.7% of everything screened.
CFTR F508del cor: CFTR F508del correction in bronchial cells; hit rate 0.36% among 350,000; AID 720511; activity (quench increase), % at 7.58 µM; CFBE cells, YFP halide quenching; stimulated with forskolin plus potentiator P3; % fluorescence drop versus neutral controls;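 active = mean added fluorescence quench of at least 8% versus neutral control, with both replicates also reaching 8%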;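 also: cells transiently co-express mutant CFTR-F508del with the halide-sensitive YFP; corrector assay measuring rescue of mutant channel to the surface after 24 h compound exposure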
CaV13 ICDI inh: Disruptors of the CACNA1D IQ motif to Ca2+-dependent inactivation inhibitor domain association, primary screening, Förster resonance energy transfer in intact living …; hit rate 0.098% among 340,000; inhibition, % at 12.3 µM; HEK cells, CFP/YFP FRET ICDI-IQ, plate reader, 10 min; percent FRET-ratio fall versus neutral wells;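 active = mean replicate inhibition of at least 30% and at least 1% of replicates passing that level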
Ecoli rRNA inh: selective bacterial rRNA inhibition in E. coli. E. coli WT GFP vs humanized-ribosome RFP mutants, fluorescence, 24 h; active compounds read low; DMSO median 0, no signal -100. GFP signal change (wild-type ribosome), % (concentration not given with the values). hit rate 1.6% among 350,000;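 active = significant combined selectivity score with lowered wild-type GFP, culture density cut under 30%, mutant RFP and density less affected; inactive = any of these conditions unmet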
Cneo AK release: causes C. neoformans cell lysis; adenylate kinase release luminescence, 4 h; normalised: neutral wells 0, clomiphene wells 100; lysis activity, % at 15 µM; hit rate 0.2% among 360,000;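 active = mean lysis activity across replicates of at least 80%, whatever share of replicates individually reach that level; inactive = mean lysis activity below 80%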
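Schedule: static 4 h at 37 °C with compound, 1 h detection; system: C. neoformans cells; benchmarks: Clomiphene as positive control; buffer or medium: fresh YPD medium; measure: luminescence rise reflecting yeast cell lysis; measured by: luminescent adenylate kinase detection reagent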
Numbers stand for hits; - = inactive; . = no result given.

SMILES	CFTR F508del cor	CaV13 ICDI inh	Ecoli rRNA inh	Cneo AK release
NS(=O)(=O)c1ccc(CCNC(=O)c2cc([N+](=O)[O-])ccc2N2CCCCC2)cc1	-	-	-17	-
CC(=O)Oc1c(C(C)C)cc(N(C(C)=O)c2ccccc2)cc1C(C)C	-	-	-22.2	.
C[C@@H]1CN([C@@H](C)CO)S(=O)(=O)c2ccc(-c3cccnc3)cc2O[C@H]1CN(C)C	-	.	-	-
Cc1ccc(-c2cc(C(=O)NNC(=O)c3csc(N4CCOCC4)n3)c3ccccc3n2)cc1	-	-	-18.9	-
COc1ccc(C(=O)N/N=C/c2ccc(N3CCOCC3)o2)cc1OC	-	-	-	.
C[C@H](CO)N1C[C@H](C)[C@@H](CN(C)C)Oc2ccc(NC(=O)Cn3cnnn3)cc2C1=O	-	.	-	-
O=C(Nc1ccccc1)N1C[C@@H]2N[C@H](C1)C2c1ccc(-c2ccccc2)cc1 (stereo partly drawn)	-	.	-	.
Cc1coc2cc3oc(=O)c(Cc4ccccc4)c(C)c3cc12	.	-	-22	.
Cc1c2cc(O)c(=O)cc-2oc2cc(O)c(O)cc12	17	-	-	-
CC(C)NC(=O)N(C)C[C@H]1OCCCC[C@@H](C)Oc2ccc(NC(=O)c3ccccc3)cc2C(=O)N([C@@H](C)CO)C[C@@H]1C	-	.	-	91.5
C[C@H](CO)N1C[C@H](C)[C@H](CN(C)C(=O)c2ccc3c(c2)OCO3)Oc2ncc(C3=CCCCC3)cc2C1=O	-	.	-	-
Cc1cc(C)nc(-n2nc(C)c(Sc3ccc(F)cc3)c2N)n1	-	-	-40.2	-
CC(NC(=O)COC(=O)C1CCN(c2ccc(C(F)(F)F)cn2)CC1)c1ccc(F)cc1 (stereo not drawn)	-	-	-	-
O=C(O)CCN1C(=O)/C(=C\c2cccc(OCC(=O)Nc3ccc(Cl)cc3)c2)SC1=S	-	-	-30	-
CC(=O)/C(C#N)=C1\NC(=O)C(Cc2ccccc2)S1 (stereo not drawn)	.	.	.	-
Cc1ccccc1OCCNC(=O)CNC(=O)c1ccccc1O	-	-	-26.7	-
Cc1cc(C(=O)N/N=C/c2ccc3c(c2)OCO3)c2ccccc2n1	19.4	-	-	.
CCCC(=O)Nc1ccc2c(c1)OC[C@H](C)N(Cc1ccccn1)C[C@H](C)[C@H](OC)CN(C)C2=O	-	.	-	113
COc1ccc(/C=C/C(=O)OCC(=O)N2c3ccccc3CC2C)cc1OC (stereo not drawn)	-	-	-	-
CN1CCN(C(=O)C[C@@H]2CC[C@@H]3[C@H](COC[C@H](O)CN3C(=O)Nc3ccc(Cl)cc3)O2)CC1	-	.	-18	-
O=c1[nH]c(/C=C/c2cccc3ccccc23)nc2ccccc12	-	-	-	.
COc1ccccc1/C=N/NC(=O)c1cc2c(OC)c(OC)ccc2[nH]1	9.3	-	-	-
COc1ccc(NC(=O)N[C@@H]2CC[C@H](CCn3cc(-c4ccc(F)cc4)nn3)O[C@@H]2CO)cc1	-	.	-	-
COc1ccccc1-[n+]1c(C)cc(/C=C2\Sc3ccccc3N2C)cc1C	-	-	-	-
CCc1cc(C(=O)c2ccc(OC)cc2)c(NC(=O)CN2CCCC2)s1	-	-	-	-
SMILES	CFTR F508del cor	CaV13 ICDI inh	Ecoli rRNA inh	Cneo AK release
CC(C)NC(=O)N(C)C[C@@H]1OCCCC[C@H](C)Oc2ccc(NC(=O)c3ccccc3)cc2C(=O)N([C@H](C)CO)C[C@H]1C	-	.	-	90.9
Cc1ccc(C2CC2c2n[nH]c(=S)n2-c2ccc(C)cc2)cc1 (stereo not drawn)	-	-	-	-
O=C(CN1CCN(Cc2ccccc2)CC1)N/N=C/C=C/c1ccccc1[N+](=O)[O-]	.	-	-	.
CNS(=O)(=O)c1cccc(C(=O)OCC(=O)c2cc(C)n(CC3CCCO3)c2C)c1 (stereo not drawn)	25.3	-	-	-
CC(=O)Nc1ccc(S(=O)(=O)N2CCN(CC3CC4C=CC3C4)CC2)cc1 (stereo not drawn)	-	-	-22.4	.
Cc1cccn2c(=O)c(/C=C(\C#N)C(N)=O)c(N3CCN(c4ccccc4)CC3)nc12	-	-	-	-
CCc1cc(C(=O)c2ccc(OC)cc2)c(NC(=O)CCC(=O)O)s1	-	-	-42	-
COc1ccc(S(=O)(=O)Nc2ccc3c(c2)C(=O)N([C@@H](C)CO)C[C@H](C)[C@H](CN(C)S(=O)(=O)c2ccccc2)OCCCC[C@H](C)O3)cc1	-	.	-	.
Cc1cccn2c(=O)c(/C=C(\C#N)C(N)=O)c(Oc3ccccc3)nc12	-	38.2	-	-
Cc1cccc(OCCn2c(=S)[nH]c3ccccc32)c1	.	.	.	-

Screening results deposited in PubChem BioAssay by Broad Institute.
